Results as given in ChEMBL document CHEMBL1125210, “Benzylated 1,2,3-triazoles as anticoccidiostats” (J Med Chem, 1991).
Activity calls are given as the source filed them. No cut-off for these calls is given here.

What was measured:
[1] = test system: Eimeria acervulina; assay: Anticoccidial activity in chicken against Eimeria acervulina.; type: functional; parameters: Reduction: concentration or dose not given beside the values
Summary of the method: (§1)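 3-Day-old chicks infected separately with E. tenella or E. acervulina; test compound given mixed in the feed at the stated rates. Activity was scored as percent suppression of oocyst production versus infected, unmedicated controls. Toxicity was judged from average weight gain relative to uninfected controls.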

[2] = test system: Eimeria tenella; assay: Anticoccidial activity in chicken against E. tenella; type: functional; parameters: Reduction: concentration or dose not given beside the values; summary of the method: as §1
[3] = species: Gallus gallus; assay: The compound was tested for anti-coccidial activity in chicken against E. acervulina; Inactive; type: functional, organism-based; summary of the method: as §1
[4] = species: Gallus gallus; assay: The compound was tested for anti-coccidial activity in chicken against E. brunetti (FS-103) measured at dose 125(ppm in diet); type: functional
[5] = species: Gallus gallus; assay: The compound was tested for anti-coccidial activity in chicken against E. hagani(DP-786) measured at dose 125(ppm in diet); type: functional
[6] = species: Gallus gallus; assay: The compound was tested for anti-coccidial activity in chicken against E. maxima(DP-776) measured at dose 125(ppm in diet); type: functional
[7] = species: Gallus gallus; assay: The compound was tested for anti-coccidial activity in chicken against E. praecox(DP-785) measured at dose 125(ppm in diet); type: functional
[8] = species: Gallus gallus; assay: The compound was tested for anti-coccidial activity in chicken against E. mitis(LS-84) measured at dose 125(ppm in diet); type: functional
[9] = species: Gallus gallus; assay: The compound was tested for anti-coccidial activity in chicken against E. tenella(DP-761) measured at dose 125(ppm in diet); type: functional
[10] = species: Gallus gallus; assay: The compound was tested for anti-coccidial activity in chicken against E. acervulina (DP-761) measured at dose 125(ppm in diet); type: functional
[11] = species: Gallus gallus; assay: The compound was tested for anti-coccidial activity in chicken against Eimeria praecox (DP-785) measured at dose 100 (ppm in diet); type: functional
[12] = species: Gallus gallus; assay: The compound was tested for anti-coccidial activity in chicken against Eimeria acervulina (DP-761) measured at dose 100 (ppm in diet); type: functional
[13] = species: Gallus gallus; assay: The compound was tested for anti-coccidial activity in chicken against Eimeria brunetti (FS-103) measured at dose 100 (ppm in diet); type: functional
[14] = species: Gallus gallus; assay: The compound was tested for anti-coccidial activity in chicken against Eimeria hagani (DP-786) measured at dose 100 (ppm in diet); type: functional
[15] = species: Gallus gallus; assay: The compound was tested for anti-coccidial activity in chicken against Eimeria maxima (DP-776) measured at dose 100 (ppm in diet); type: functional
[16] = species: Gallus gallus; assay: The compound was tested for anti-coccidial activity in chicken against Eimeria mitis (LS-84) measured at dose 100 (ppm in diet); type: functional
[17] = species: Gallus gallus; assay: The compound was tested for anti-coccidial activity in chicken against Eimeria tenella (DP-761) measured at dose 100 (ppm in diet); type: functional
Summary of the method: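 Test article mixed into the feed at the stated rates and given to 3-day-old chicks infected with […]. Each Eimeria species was inoculated separately. Activity was scored as percent suppression of oocyst output relative to infected, unmedicated controls. Toxicity was judged from average weight gain relative to uninfected controls.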

[18] = species: Gallus gallus; assay: The compound was tested for anti-coccidial activity in chicken against E. acervulina (DP-761) measured at dose 33(ppm in diet); type: functional
[19] = species: Gallus gallus; assay: The compound was tested for anti-coccidial activity in chicken against E. brunetti (FS-103) measured at dose 33(ppm in diet); type: functional
[20] = species: Gallus gallus; assay: The compound was tested for anti-coccidial activity in chicken against E. hagani(DP-786) measured at dose 33(ppm in diet); type: functional
[21] = species: Gallus gallus; assay: The compound was tested for anti-coccidial activity in chicken against E. maxima(DP-776) measured at dose 33(ppm in diet); type: functional
[22] = species: Gallus gallus; assay: The compound was tested for anti-coccidial activity in chicken against E. praecox(DP-785) measured at dose 33(ppm in diet); type: functional
[23] = species: Gallus gallus; assay: The compound was tested for anti-coccidial activity in chicken against E. mitis(LS-84) measured at dose 33(ppm in diet); type: functional
[24] = species: Gallus gallus; assay: The compound was tested for anti-coccidial activity in chicken against E. tenella(DP-761) measured at dose 33(ppm in diet); type: functional
[25] = species: Gallus gallus; assay: The compound was tested for anti-coccidial activity in chicken against Eimeria brunetti (FS-103) measured at dose 60 (ppm in diet); type: functional
[26] = species: Gallus gallus; assay: The compound was tested for anti-coccidial activity in chicken against Eimeria hagani (DP-786) measured at dose 60 (ppm in diet); type: functional
[27] = species: Gallus gallus; assay: The compound was tested for anti-coccidial activity in chicken against Eimeria maxima (DP-776) measured at dose 60 (ppm in diet); type: functional
[28] = species: Gallus gallus; assay: The compound was tested for anti-coccidial activity in chicken against Eimeria praecox (DP-785) measured at dose 60 (ppm in diet); type: functional
[29] = species: Gallus gallus; assay: The compound was tested for anti-coccidial activity in chicken against Eimeria mitis (LS-84) measured at dose 60 (ppm in diet); type: functional

NC(=O)c1nnn(Cc2cc(Cl)c(C(=O)c3ccc(Br)cc3)c(Cl)c2)c1N
Reduction [1]: 80% | Reduction [2]: 90%

NC(=O)c1nnn(Cc2cc(Cl)c(C(=O)c3cc(Cl)cc(Cl)c3)c(Cl)c2)c1N
Reduction [1]: > 99% | Reduction [2]: > 99%

NC(=O)c1nnn(Cc2cc(Cl)c(C(=O)c3ccc(F)cc3)c(Cl)c2)c1N
Reduction [1]: 90% | Reduction [2]: 90%

NC(=O)c1nnn(Cc2ccc(C(=O)c3c(Cl)cccc3Cl)cc2)c1N
MED [1]: > 250 ppm | MED [2]: > 250 ppm

NC(=O)c1ncn(Cc2ccc(Cl)c(Cl)c2)c1N
Reduction [1]: >99% | Reduction [2]: >99%

NC(=O)c1nnn(Cc2cccc(C(=O)c3ccc(Cl)cc3)c2)c1N
Reduction [1]: 90% | MED [2]: > 500 ppm

NC(=O)c1nnn(Cc2ccc(C(=O)c3ccc(Cl)cc3)c(Cl)c2)c1N
Reduction [1]: 90% | MED [2]: > 500 ppm

N#Cc1ccc(C(=O)c2c(Cl)cc(Cn3nnc(C(N)=O)c3N)cc2Cl)cc1
Reduction [1]: 90% | Reduction [2]: 90%

NC(=O)c1nnn(Cc2cc(Cl)cc(Cl)c2)c1N
MED [1]: > 125 ppm | MED [2]: > 125 ppm

NC(=O)c1nnn(Cc2cc(Cl)c(C(=O)c3ccc(C(Cl)=C(Cl)Cl)cc3)c(Cl)c2)c1N
Reduction [1]: 90% | Reduction [2]: 80%

NC(=O)c1nnn(Cc2ccc(Cl)c(Cl)c2)c1N
Reduction [1]: 80% | Reduction [2]: 80%

NC(=O)c1nnn(Cc2cc(Cl)c(C(=O)c3ccc(Cl)c(Cl)c3)c(Cl)c2)c1N
Reduction [1]: 90% | Reduction [2]: 90%

NC(=O)c1nnn(Cc2ccc(C(=O)c3ccc(Cl)cc3Cl)c(Cl)c2)c1N
MED [1]: > 250 ppm | Reduction [2]: 90%

NC(=O)c1nnn(Cc2ccc(Cl)c(C(=O)c3ccc(Cl)cc3)c2)c1N
Reduction [1]: 90% | Reduction [2]: 90%

NC(=O)c1nnn(Cc2cc(Cl)c(C(=O)c3ccccc3)c(Cl)c2)c1N
Reduction [1]: 90% | Reduction [2]: 90%

NC(=O)c1nnn(Cc2ccc(C(=O)c3ccc(Cl)cc3)cc2)c1N
Minimum active dose [1]: > 500 ppm | MED [2]: > 500 ppm

NC(=O)c1nnn(Cc2cc(F)c(C(=O)c3ccc(Cl)cc3)c(Cl)c2)c1N
Reduction [1]: 90% | Reduction [2]: 90%

NC(=O)c1nnn(Cc2ccc(Cl)cc2)c1N
Reduction [1]: 80% | MED [2]: > 1000 ppm

NC(=O)c1nnn(Cc2cc(Cl)c(C(=O)c3ccc(I)cc3)c(Cl)c2)c1N
Reduction [1]: 90% | Reduction [2]: >99%

COC(=O)c1ccc(C(=O)c2c(Cl)cc(Cn3nnc(C(N)=O)c3N)cc2Cl)cc1
MED [1]: > 250 ppm | MED [2]: > 250 ppm

NC(=O)c1nnn(Cc2cc(Cl)c(C(=O)c3ccc(Cl)cc3)c(Br)c2)c1N
Reduction [1]: 90% | Reduction [2]: 90%

NC(=O)c1nnn(Cc2ccc(C(=O)c3c(Cl)cc(Cl)cc3Cl)cc2)c1N
Reduction [1]: 90% | MED [2]: > 250 ppm

NC(=O)c1nnn(Cc2ccccc2)c1N
Reduction [3]: inactive

CCCc1ncc(C[n+]2ccccc2C)c(N)n1.Cl.[Cl-] [AMPROLIUM]
Reduction [1]: 80% | Reduction [4]: 79% | Reduction [5]: 0% | Reduction [6]: 0% | Reduction [7]: 18% | Reduction [2]: 80% | Reduction [8]: 36% | Reduction [9]: 100% | Reduction [10]: 7%

Nc1ncnc2c1ncn2Cc1c(F)cccc1Cl [ARPRINOCID]
Reduction [1]: 80% | Reduction [2]: 80%

CC[C@@H](C(=O)[C@@H](C)[C@@H](O)[C@H](C)CCc1ccc(C)c(O)c1C(=O)O)[C@H]1O[C@](CC)([C@H]2CC[C@](O)(CC)[C@H](C)O2)C[C@@H]1C [LASALOCID]
Reduction [11]: 34% | Reduction [1]: 80% | Reduction [12]: 16% | Reduction [13]: 100% | Reduction [14]: 74% | Reduction [15]: 100% | Reduction [16]: 100% | Reduction [2]: 80% | Reduction [17]: 100%

Cc1cc(C)nc(O)n1.O=C(Nc1ccc([N+](=O)[O-])cc1)Nc1ccc([N+](=O)[O-])cc1 [NICARBAZIN]
Reduction [1]: 80% | Reduction [4]: 100% | Reduction [5]: 0% | Reduction [6]: 21% | Reduction [7]: 34% | Reduction [2]: 80% | Reduction [8]: 100% | Reduction [9]: 100% | Reduction [10]: 0%

N=C(N/N=C/c1ccc(Cl)cc1)N/N=C/c1ccc(Cl)cc1 [ROBENIDINE]
Reduction [1]: 80% | Reduction [18]: 99.9% | Reduction [19]: 100% | Reduction [20]: 0% | Reduction [21]: 21% | Reduction [22]: 54% | Reduction [2]: 80% | Reduction [23]: 100% | Reduction [24]: 0%

CC[C@@H](C(=O)[C@@H](C)[C@@H](O)[C@H](C)[C@@H]1O[C@@H]([C@@H](CC)C(=O)O)CC[C@@H]1C)[C@H]1O[C@]2(C=C[C@@H](O)[C@]3(CC[C@@](C)([C@H]4CC[C@](O)(CC)[C@H](C)O4)O3)O2)[C@H](C)C[C@@H]1C [SALINOMYCIN]
Reduction [25]: 74% | Reduction [26]: 0% | Reduction [27]: 0% | Reduction [28]: 62% | Reduction [2]: 85% | Reduction [29]: 91%
